This note sets out measurements from the M2OR odorant receptor database.

SMILES strings stand for the structures.

Common to all, as to conditions: stereoisomer not certain
In one assay the target is T1, UniProt Q8VF43.
T1 sequence (whole entry): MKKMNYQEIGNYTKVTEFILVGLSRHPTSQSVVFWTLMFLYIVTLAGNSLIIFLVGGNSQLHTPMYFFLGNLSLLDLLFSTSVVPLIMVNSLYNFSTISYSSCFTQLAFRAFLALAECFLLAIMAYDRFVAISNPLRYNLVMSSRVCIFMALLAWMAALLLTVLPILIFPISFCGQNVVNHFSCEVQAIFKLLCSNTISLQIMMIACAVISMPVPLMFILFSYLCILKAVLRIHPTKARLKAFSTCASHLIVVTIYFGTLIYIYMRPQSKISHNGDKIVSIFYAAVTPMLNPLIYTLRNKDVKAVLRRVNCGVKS
In outline:
(§1)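 Each entry records the cell line, G-protein, co-transfected protein and tags used. Methods varied with the source, often transient luciferase assays in mammalian cell lines. A receptor–molecule pair is called responsive (active) if the original authors judged its signal statistically different from baseline and non-responsive (inactive) otherwise.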

In a further assay the target is T2, UniProt Q8VF52.
T2 sequence (whole entry): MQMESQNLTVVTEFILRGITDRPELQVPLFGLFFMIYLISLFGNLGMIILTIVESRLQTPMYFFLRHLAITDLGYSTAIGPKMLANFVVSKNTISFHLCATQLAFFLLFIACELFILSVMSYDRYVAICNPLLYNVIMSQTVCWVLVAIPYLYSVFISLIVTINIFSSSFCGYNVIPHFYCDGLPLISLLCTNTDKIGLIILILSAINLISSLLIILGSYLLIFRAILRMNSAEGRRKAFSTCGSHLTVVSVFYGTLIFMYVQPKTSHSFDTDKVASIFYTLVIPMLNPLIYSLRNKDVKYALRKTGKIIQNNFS
Put shortly:
as §1

Another assay concerns the target T3, UniProt Q8VFM8.
T3 sequence (whole entry): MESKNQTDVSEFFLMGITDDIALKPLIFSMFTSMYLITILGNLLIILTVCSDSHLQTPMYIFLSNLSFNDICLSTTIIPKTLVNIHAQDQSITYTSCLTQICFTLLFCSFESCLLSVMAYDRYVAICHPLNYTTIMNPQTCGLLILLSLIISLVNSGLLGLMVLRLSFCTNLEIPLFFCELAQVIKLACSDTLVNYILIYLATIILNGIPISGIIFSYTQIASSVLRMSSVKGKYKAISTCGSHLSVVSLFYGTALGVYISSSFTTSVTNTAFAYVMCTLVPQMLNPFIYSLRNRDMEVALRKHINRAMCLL
Put shortly: as §1

On to `C=CC(C)=CCC=C(C)CCC=C(C)C`, for which the “odorant receptor agonist call” value with UniProt Q8VF43, in the assay with UniProt Q8VF52 and in the assay with UniProt Q8VFM8 was “inactive” in each case.

As for `CC(C)=C1CCC(C)CC1=O` (configuration not stated), the “odorant receptor agonist call” value with UniProt Q8VF43, in the assay with UniProt Q8VF52 and with UniProt Q8VFM8 was “inactive” each time.

For the molecule `C=CC(=C)CCC=C(C)CCC=C(C)C`, the “odorant receptor agonist call” value in the assay with UniProt Q8VF43, in the assay with UniProt Q8VF52 and in the assay with UniProt Q8VFM8 was “inactive” each time.

In the case of `OCCc1ccccc1`, the “odorant receptor agonist call” value with UniProt Q8VF43, with UniProt Q8VF52 and with UniProt Q8VFM8 was “inactive” each time.

As to `OCCCCCCCCCO`, the “odorant receptor agonist call” value with UniProt Q8VF43, with UniProt Q8VF52 and with UniProt Q8VFM8 was “inactive” in each case.

On to `CC(=O)C=CC1=C(C)CCCC1(C)C`, for which the “odorant receptor agonist call” value with UniProt Q8VF43 and with UniProt Q8VFM8 was “inactive” each time. In the assay with UniProt Q8VF52, the “odorant receptor agonist call” value was “active”.

As for `CCc1ccccc1O`, the “odorant receptor agonist call” value in the assay with UniProt Q8VF43, with UniProt Q8VF52 and with UniProt Q8VFM8 was “inactive” throughout.

For the molecule `CCC(C)O` (configuration not stated), the “odorant receptor agonist call” value in the assay with UniProt Q8VF43, with UniProt Q8VF52 and in the assay with UniProt Q8VFM8 was “inactive” throughout.

For the molecule `Cc1ccc(C(C)C)c(O)c1`, the “odorant receptor agonist call” value in the assay with UniProt Q8VF43, in the assay with UniProt Q8VF52 and with UniProt Q8VFM8 was “inactive” throughout.

On to `CCC=CCCC=CC=O`, for which the “odorant receptor agonist call” value in the assay with UniProt Q8VF43, in the assay with UniProt Q8VF52 and with UniProt Q8VFM8 was “inactive” each time.

Turning to `C=C(CC)CCCC(C)(C)O`, the “odorant receptor agonist call” value with UniProt Q8VF43, in the assay with UniProt Q8VF52 and with UniProt Q8VFM8 was “inactive” each time.

As for `CCCCCC=CCCC=O`, the “odorant receptor agonist call” value with UniProt Q8VF43, with UniProt Q8VF52 and with UniProt Q8VFM8 was “inactive” throughout.

`Cc1ccc2c(c1)OCC(=O)CO2`: the “odorant receptor agonist call” value in the assay with UniProt Q8VF43, in the assay with UniProt Q8VF52 and with UniProt Q8VFM8 was “inactive” in each case.

Take `CC(C)CS`: the “odorant receptor agonist call” value in the assay with UniProt Q8VF43, with UniProt Q8VF52 and with UniProt Q8VFM8 was “inactive” throughout.

Turning to `CCCCCCCCOC=O`, the “odorant receptor agonist call” value with UniProt Q8VF43, with UniProt Q8VF52 and in the assay with UniProt Q8VFM8 was “inactive” each time.

`CCCCCC(C)O` (configuration not stated): the “odorant receptor agonist call” value in the assay with UniProt Q8VF43, in the assay with UniProt Q8VF52 and with UniProt Q8VFM8 was “inactive” throughout.

Take `C1CCOC1`: the “odorant receptor agonist call” value with UniProt Q8VF43, with UniProt Q8VF52 and with UniProt Q8VFM8 was “inactive” throughout.

As for `CCCCCCC=CC=O`, the “odorant receptor agonist call” value with UniProt Q8VF43, with UniProt Q8VF52 and with UniProt Q8VFM8 was “inactive” in each case.

`Cc1ccc(OC(=O)C(C)C)cc1`: the “odorant receptor agonist call” value with UniProt Q8VF43, with UniProt Q8VF52 and with UniProt Q8VFM8 was “inactive” in each case.

For `CCc1occc(=O)c1O`, the “odorant receptor agonist call” value with UniProt Q8VF43, in the assay with UniProt Q8VF52 and in the assay with UniProt Q8VFM8 was “inactive” in each case.

`CC=C(C)C=O`: the “odorant receptor agonist call” value with UniProt Q8VF43, with UniProt Q8VF52 and with UniProt Q8VFM8 was “inactive” each time.

Regarding `CCCCCCCCCCOC(C)=O`, the “odorant receptor agonist call” value with UniProt Q8VF43, with UniProt Q8VF52 and with UniProt Q8VFM8 was “inactive” each time.

For `COC(OC)c1ccccc1`, the “odorant receptor agonist call” value with UniProt Q8VF43, with UniProt Q8VF52 and with UniProt Q8VFM8 was “inactive” throughout.

Turning to `O=C(OCc1ccccc1)c1ccccc1O`, the “odorant receptor agonist call” value with UniProt Q8VF43, in the assay with UniProt Q8VF52 and with UniProt Q8VFM8 was “inactive” each time.

In the case of `CCCCCCCCCC=CC=O`, the “odorant receptor agonist call” value with UniProt Q8VF43, with UniProt Q8VF52 and with UniProt Q8VFM8 was “inactive” in each case.

As for `COc1nccnc1C`, the “odorant receptor agonist call” value with UniProt Q8VF43, with UniProt Q8VF52 and with UniProt Q8VFM8 was “inactive” throughout.

`O=C(O)C1CCC1`: the “odorant receptor agonist call” value with UniProt Q8VF43, with UniProt Q8VF52 and with UniProt Q8VFM8 was “inactive” throughout.

`COc1nccnc1C(C)C`: the “odorant receptor agonist call” value in the assay with UniProt Q8VF43, with UniProt Q8VF52 and in the assay with UniProt Q8VFM8 was “inactive” in each case.

With `C=C(C)C1CC=C(C)CC1` (configuration not stated), the “odorant receptor agonist call” value with UniProt Q8VF43, in the assay with UniProt Q8VF52 and in the assay with UniProt Q8VFM8 was “inactive” throughout.
